Shown are actives, neighbours in structure and some others; about 3.5% of the full set was active somewhere.
RGS4 block – human RGS4 inhibition; P49798; HEK293 M3R/RGS4 inducible, Fluo-4 calcium flux; stronger effect = higher value; triggered by carbachol at its EC20; 0.45% of 310,000 active; B-score at 10 µM;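 active = B-score, a plate-corrected calcium signal, over three deviations above library mean, with baseline fluorescence within five deviations of library mean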;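 note: RGS4 expression induced by doxycycline in cells with stable M3 receptor; B-score is computed from the integrated fluorescence ratio over baseline after carbachol; higher B-score means a larger calcium signal and so more RGS4 inhibition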
Target sequence (P49798 whole entry, looked up): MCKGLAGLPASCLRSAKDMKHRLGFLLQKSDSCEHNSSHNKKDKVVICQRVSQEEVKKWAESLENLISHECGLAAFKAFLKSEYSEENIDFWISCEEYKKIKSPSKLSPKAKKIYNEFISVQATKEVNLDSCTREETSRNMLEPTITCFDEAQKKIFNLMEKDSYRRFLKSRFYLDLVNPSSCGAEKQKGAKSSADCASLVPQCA
MrgX1 PAM – human MrgX1 positive allosteric modulation, primary screen; Q96LB2; AID 588675; B-score at 10 µM; MrgX1-HEK293, Fluo-4 calcium flux, FDSS; stronger effect = higher value; 0.63% of 310,000 active;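 active = plate-corrected calcium response at least 3 library SD above typical, normal starting fluorescence, not activating the receptor alone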;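 note: compound read alongside a low EC10 to EC30 dose of BAM8-22 agonist; peak minus trough fluorescence over baseline measured at the second addition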
Target sequence (Q96LB2 whole entry, looked up): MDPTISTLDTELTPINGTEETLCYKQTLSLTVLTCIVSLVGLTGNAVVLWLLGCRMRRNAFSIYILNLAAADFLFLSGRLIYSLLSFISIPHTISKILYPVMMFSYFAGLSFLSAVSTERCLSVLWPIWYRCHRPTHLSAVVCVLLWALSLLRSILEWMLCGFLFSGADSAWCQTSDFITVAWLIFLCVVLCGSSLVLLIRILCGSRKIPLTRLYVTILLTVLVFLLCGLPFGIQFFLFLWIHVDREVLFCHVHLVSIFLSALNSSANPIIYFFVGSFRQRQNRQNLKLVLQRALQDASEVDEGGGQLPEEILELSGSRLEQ
RGS4 act – potentiators or activators of RGS4; B-score at 10 µM; 0.92% of 310,000 active; HEK293 M3R/inducible RGS4, carbachol calcium flux Fluo4; stronger effect = lower value;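 active = B-score of the integrated calcium signal more than 4 SD below the library mean, with starting fluorescence not abnormally high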;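 note: negative B-score means reduced calcium response which marks RGS4 activation or potentiation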
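test system = HEK293 cells with stable M3R and inducible RGS4 | schedule = recording 10 s baseline at 1 Hz, 100 s post-agonist | technique = Fluo4-AM (2 µM) calcium-flux fluorescence, kinetic read | measure = Agonist-evoked peak-minus-minimum fluorescence over baseline, integrated ratio, B score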
MrgX1 antag – blocks BAM8-22 activation of human MrgX1 receptor. MRGX1-HEK293 calcium flux, Fluo-4, BAM8-22 antagonism; stronger effect = lower value. AID 588676. B-score at 10 µM. 1.3% of 310,000 active. Q96LB2;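 active = calcium-response B-score plate-corrected more than 3 library SD below zero, starting fluorescence within 5 deviations, no agonist response on first addition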;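 note: peak minus trough fluorescence over baseline after final BAM8-22 challenge near maximal dose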
MrgX1 ag – human MrgX1 receptor agonism, primary screen. AID 588627. B-score at 10 µM. 0.44% of 310,000 active. MrgX1-HEK293 cells, Fluo-4 calcium fluorescence, agonist mode; stronger effect = higher value;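 active = calcium response B-score plate-corrected fluorescence ratio at least 3 library SD, with starting fluorescence B-score inside 5 SD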
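Material – MrgX1-expressing HEK293 cells · Input – 15,000 cells seeded per well · Dosing – compound as first of three additions · Times – overnight seeding, then 1 h dark dye loading · Measured by – kinetic Fluo-4 NW fluorescence of intracellular calcium · Read-out – B-scored fluorescence response ratio · Benchmarks – positive and negative control wells on each plate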
MrgX1 ag confirm – reconfirmed activator of human MrgX1 receptor signaling. shares compounds with MrgX1 ag. MrgX1-HEK293, Fluo-4 calcium fluorescence, FDSS. activation, % at 10 µM. 78% of 600 active;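 active = calcium signal rise, corrected for plate position, at least 3 library SD high, with starting brightness within 5 such deviations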
HEK293 Ca flux – activity in parental HEK293 cells lacking MrgX1. Fluo-4 calcium fluorescence, FDSS. shares compounds with MrgX1 antag. 2% of 4,000 active. fluorescence ratio F(max-min)/F0 at 10 µM. AID 624111;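 active = duplicate-averaged calcium fluorescence ratio at least three times the standard deviation of buffer wells, a nonspecific response in parental cells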
HEK293 Ca counter – counter-screen for MrgX1 allosteric activators: effect in parental HEK293 cells. parental HEK293 calcium flux, Fluo-4 fluorescence ratio; stronger effect = higher value. shares compounds with MrgX1 antag. 0.4% of 4,000 active. fluorescence ratio F(max-min)/F0 at 10 µM. AID 624114;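 active = calcium fluorescence ratio, averaged over duplicates, at least 3 SD of the buffer-well ratio, meaning a nonspecific response in receptor-free cells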;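 note: untransfected parental HEK293 lacking MrgX1 used as counterscreen for MrgX1 allosteric activators; fluorescence change taken during the second addition on a kinetic imager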
HEK293 Ca cntr2 – MrgX1 activator counter-screen hit in parental HEK293 cells | fluorescence ratio F(max-min)/F0 at 10 µM | shares compounds with MrgX1 antag | 8.7% of 4,000 active | AID 624115 | Fluo-4 calcium fluorescence (FDSS); stronger effect = higher value;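 active = calcium fluorescence ratio at least three times the spread of buffer wells, meaning a non-specific response in parental cells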
Starred values were filed as active, the others as inactive; i = inactive; · = not tested or not shown.

SMILES | RGS4 block | MrgX1 PAM | RGS4 act | MrgX1 antag | MrgX1 ag | MrgX1 ag confirm | HEK293 Ca flux | HEK293 Ca counter | HEK293 Ca cntr2
N#CCc1nn(-c2ccccc2)c2ncnc(N)c12 | i | i | i | i | i | · | · | · | ·
O=c1c2cc(Cl)ccc2nc(-c2ccc(Cl)c(Cl)c2)n1O | i | i | -7.7* | i | 151* | 719%* | i | i | 122*
O=C(Cc1c2ccccc2nc2ccccc12)c1ccccc1 | i | i | i | i | 31* | i | i | i | i
O=C(CCCCC(=O)NC1CCCC1)NC1CCCC1 | i | i | i | i | 40* | i | i | i | i
CCc1nc2ccccc2n1CCc1ccccc1 | i | i | i | i | i | · | · | · | ·
Cc1cc(=O)n2nc(N3CCC(C(=O)NCc4ccc(Cl)cc4)CC3)sc2n1 | i | i | i | i | i | · | · | · | ·
Cc1cc(NC(=O)Cc2c(F)cccc2Cl)no1 | i | i | i | i | i | · | · | · | ·
COc1ccc2c(n1)Sc1nc3ccccc3nc1N2 | i | i | i | i | 40* | 501%* | 0.18* | i | 122*
Nc1nc2ccccc2n1Cc1ccc(Cl)c(Cl)c1 | i | i | i | i | 36* | 164%* | i | i | i
c1ccc2c(c1)[nH]c1c(N3CCSCC3)ncnc12 | · | i | · | i | 32* | 186%* | i | i | i
COCCCn1c(N)c(-c2nc3ccccc3n2C)c2nc3ccccc3nc21 | i | i | i | i | 60* | 249%* | i | i | 87*
COc1ccc2c(C(=O)c3ccc(C)cc3)n(Cc3ccc(C(N)=O)cc3)[n+]([O-])c2c1 | · | i | · | i | i | · | · | · | ·
COc1cc2ncnc(NCc3ccc(Cl)cc3)c2cc1OC | i | i | i | i | 33* | 136%* | i | i | i
NC(=O)N1c2ccccc2CC(=O)c2ccccc21 | i | i | i | i | 47* | 251%* | i | i | 52*
Cc1ccc(-n2nc(C)c3c2OC(N)=C(C#N)C3c2ccccc2F)cc1 (stereo not drawn) | i | i | i | i | 27* | 163%* | i | i | i
CN(C)S(=O)(=O)c1cc(NC(=O)CN2CCN(c3ccccc3O)CC2)ccc1Cl | i | i | i | i | i | · | · | · | ·
CCOC(=O)Cc1csc(NC(=O)c2cccc(Cl)c2)n1 | i | i | i | i | i | · | · | · | ·
O=C(Cc1ccc(Cl)cc1Cl)OCC(=O)N1CCN(C(=O)c2ccco2)CC1 | i | i | i | i | 29* | i | i | i | i
COCCN(C(=O)CCC(=O)Nc1ccccn1)C(C(=O)NC(C)C)c1ccc(C)cc1 (stereo not drawn) | i | i | i | i | i | · | · | · | ·
Cc1ccc(Cl)cc1NC(=O)CC(O)(C(F)(F)F)C(F)(F)F | i | i | i | i | 29* | 196%* | i | i | 47*
CC(C)c1ccc(N(CC(=O)NC2CCCC2)C(=O)CCC(=O)Nc2nccs2)cc1 | i | i | i | i | i | · | · | · | ·
COC(=O)c1cc(NC2c3ccccc3C(=O)N2Cc2ccco2)cc(C(=O)OC)c1 (stereo not drawn) | · | i | · | i | i | · | · | · | ·
COc1ccc(CCN2C(=O)CC(N3CCN(C/C=C/c4ccccc4)CC3)C2=O)cc1OC (stereo not drawn) | i | i | i | i | i | · | · | · | ·
O=C(NCc1ccccc1)C12CC3CC(CC(C3)C1)C2 | i | i | i | i | i | · | · | · | ·
O=c1c2c([N+](=O)[O-])cc([N+](=O)[O-])cc2sn1-c1ccc(Br)cc1 | · | i | · | i | i | · | · | · | ·
SMILES | RGS4 block | MrgX1 PAM | RGS4 act | MrgX1 antag | MrgX1 ag | MrgX1 ag confirm | HEK293 Ca flux | HEK293 Ca counter | HEK293 Ca cntr2
Cc1ccc(NC(=O)CCl)cc1S(=O)(=O)N1CCCCCC1 | i | i | i | i | 29* | 169%* | i | i | i
CC1(C)CC(=O)c2c(-c3cccnc3)n[nH]c2C1 | i | i | i | i | 29* | i | i | i | i
Cc1nc(N2CCOCC2)[nH]c(=O)c1C | i | i | i | i | i | · | · | · | ·
CCCc1ncc(C(O)c2cccc3ccccc23)n1C (stereo not drawn) | i | i | i | i | i | · | · | · | ·
Cc1ccc(-n2c(=O)[nH]c3c(oc4ccccc43)c2=O)cc1 | i | i | i | i | 78* | 396%* | i | i | 118*
CCNc1nc(NC(C)C)nc(N(C#N)Cc2ccccc2)n1 | i | i | i | i | 42* | 185%* | i | i | i
CCCCCN(C(=O)CCC(=O)OC(C)C(=O)Nc1cccc(C#N)c1)c1c(N)n(CCCC)c(=O)[nH]c1=O (stereo not drawn) | i | i | i | i | i | · | · | · | ·
CN(C)C=Nc1c(Br)cc(Br)c2nonc12 | i | i | i | i | 40* | 162%* | i | i | i
COC(=O)[C@]1(C)N[C@H](c2ccc(SC3CCCCC3)c(OC)c2)[C@@H]2C(=O)N(C)C(=O)[C@@H]21 | i | i | i | i | i | · | · | · | ·
Cc1ccccc1-n1sc2cc(F)ccc2c1=O | · | i | · | i | 40* | 303%* | i | i | 66*
O=C(CCN1C(=O)c2ccc(Br)cc2C1=O)NC1CCCCC1 | i | i | i | i | i | · | · | · | ·
Cc1ccc(Cn2c(N)nc3ccccc32)cc1 | i | i | i | i | 30* | 78%* | i | i | i
COc1ccc(S(=O)(=O)Nc2ccccn2)cc1C(=O)Nc1ccccc1 | i | i | i | i | i | · | · | · | ·
O=C(CN(Cc1ccc(F)cc1)C(=O)CNS(=O)(=O)c1ccc(Cl)cc1)NCC1CCCO1 (stereo not drawn) | i | i | i | i | i | · | · | · | ·

Source: PubChem BioAssay
